Source: PubChem (The Scripps Research Institute Molecular Screening Center)
Rows were chosen to be rich in hits. Some 3.7% of all compounds tested hit in one or more screens of this group.
TAAR1 antag: antagonists of human TAAR1 | inhibition, % at 3 µM | AID 624466 | Q96RJ0 | 360,000 compounds, 1.5% hits | CHO RD-HGA16 TAAR1, Fluo-8 calcium fluorescence, antagonist;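 active = inhibition above a per-plate cutoff, the mean inhibition of test compounds on that plate plus 3 SD, cut at about 49% in these data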
Target sequence (Q96RJ0 whole entry, looked up): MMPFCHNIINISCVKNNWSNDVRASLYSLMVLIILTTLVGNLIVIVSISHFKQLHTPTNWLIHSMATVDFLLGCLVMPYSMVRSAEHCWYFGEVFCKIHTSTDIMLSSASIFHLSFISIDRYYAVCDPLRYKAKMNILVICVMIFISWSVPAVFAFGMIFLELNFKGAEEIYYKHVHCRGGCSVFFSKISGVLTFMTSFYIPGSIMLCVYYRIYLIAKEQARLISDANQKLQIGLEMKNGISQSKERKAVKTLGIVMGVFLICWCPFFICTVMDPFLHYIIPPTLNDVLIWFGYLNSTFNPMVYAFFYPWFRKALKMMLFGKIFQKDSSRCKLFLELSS
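Assay system: CHO-derived RD-HGA16 cells stably expressing human TAAR1 plus Gα16. Timing: 140 s kinetic read after compound, 140 s after agonist. Technique: kinetic Fluo-8 calcium fluorescence measurement. Measure: % inhibition of agonist calcium response.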
core dimer inh: blocks dimerization of HCV core protein; TR-FRET GST/Flag-core106 dimerization, 1536-well; inhibition, % at 5 µM; 300,000 compounds, 0.33% hits; AID 1899;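 active = inhibition above the mean of all tested compounds plus 3 SD, set per screening campaign, cut at about 45% in these data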
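Assay system: tagged HCV core106 pair (GST and Flag); medium: KF-containing HEPES buffer, pH 7.45, DTT, CHAPS, BSA; also added: Eu donor and XL665 acceptor anti-tag antibodies; dosing: 5 µM single dose; timing: compound-protein-antibody incubation 4 h at 22.5 °C; signal: TR-FRET 671 and 617 nm emission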
rCAG binder: molecules binding r(CAG) RNA repeats; inhibition, % at 3 µM; r(CAG) RNA repeat, TO-PRO-1 dye displacement fluorescence; AID 651821; 370,000 compounds, 1.3% hits;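 active = inhibition above the plate cutoff, the mean of all test compounds on that plate plus 3 SD, cut at about 35% in these data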;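 also: higher means more dye released from RNA so lower well fluorescence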
NS3 helicase inh: inhibitors of Hepatitis C virus NS3 helicase; NS3 helicase DNA unwinding, Cy5 molecular beacon fluorescence; inhibition, % at 10.9 µM; 290,000 compounds, 0.56% hits; AID 1800;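 active = inhibition above the mean of all tested compounds plus 3 SD, set per campaign, cut at about 35% in these data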
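assay system = NS3 helicase fragment of HCV | buffer or medium = MOPS pH 6.5, MgCl2, DTT, Tween20, BSA | timing = 60 min unwinding reaction at 25 °C after ATP addition | signal = Cy5 beacon fluorescence read at start and 1 h | read-out basis = % inhibition of unwinding | control set = low DMSO, high thioflavine S at 110 µM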
TAAR1 ag: human TAAR1 agonism; activation, % at 3 µM; 360,000 compounds, 0.99% hits; Q96RJ0; CHO RD-HGA16 TAAR1, Fluo-8 calcium fluorescence; vehicle wells 0%, saturating PEA agonist 100%; AID 624467;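 active = activation above the mean activation of all test compounds in the run plus 3 SD, cut at about 38% in these data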
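System: CHO RD-HGA16 cells carrying human TAAR1 plus Gα16; Incubation: 17-24 h seeding, 75 min 37 °C dye, 30 min RT; Measured by: Fluo-8 fluorescence, 5 s baseline then 140 s kinetic read; Control set: DMSO and PEA EC100; Replication: single well for each compound.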
NS3 hel confirm: HCV NS3 helicase inhibition, confirmation assay. shares compounds with NS3 helicase inh. NS3 helicase DNA unwinding, Cy5 molecular beacon fluorescence. inhibition, % at 10.9 µM. 1,600 compounds, 31% hits. AID 1943;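 active = inhibition above the mean of all tested compounds plus 3 SD, cutoff set per campaign, cut at about 36% in these data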
DNA FID counter: displaces DNA intercalator in HCV helicase counter-screen. inhibition, % at 7.9 µM. 1,600 compounds, 4% hits. shares compounds with NS3 helicase inh. DNA fluorescent intercalator displacement, fluorescence; in the data active = inhibition above about 37%;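 also: higher means more displacement of ethidium bromide from the DNA hairpin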
DNA FID DR: counter-screen for HCV NS3 helicase inhibitors: DNA intercalator displacement dose response | shares compounds with NS3 helicase inh | fluorescent intercalator displacement from DNA, fluorescence | IC50, µM | 120 tested, under 10 active | AID 2172; call rule not given here
Of the large screens only hits and unclear results are named; the others gave an inactive call (follow-up assays come after a bar, where shown).

COCCn1c(=O)[nH]c2cc(C(=O)Nc3ccc(OC)c(Cl)c3)ccc2c1=O	none (no result: TAAR1 antag, rCAG binder, TAAR1 ag)
COc1ccc(CCNC(=O)c2ccc3nc(-c4ccco4)c(-c4ccco4)nc3c2)cc1OC	core dimer inh 57, NS3 helicase inh 52 (no result: TAAR1 antag, rCAG binder, TAAR1 ag) | NS3 hel confirm 41 | DNA FID counter inactive
O=C(c1cc(-c2ccc(Cl)cc2)nc2ccccc12)N1CCN(c2ncccn2)CC1	none (no result: TAAR1 antag, core dimer inh, NS3 helicase inh, TAAR1 ag)
O=C(CCn1nnc2ccccc21)N1CCN(c2ccccc2F)CC1	none (no result: TAAR1 antag, core dimer inh, NS3 helicase inh, TAAR1 ag)
COc1ccc(C(=O)Nc2cccc(S(=O)(=O)N3CCCC3)c2)cc1S(=O)(=O)N1CCOCC1	none (no result: core dimer inh, NS3 helicase inh)
Cc1c(C#N)c(O)[nH]c(=O)c1N=Nc1ccc(S(N)(=O)=O)cc1	NS3 helicase inh 57 | NS3 hel confirm inactive | DNA FID counter inactive
S=c1[nH]nc(-c2ccccc2)n1/N=C/C=C/c1ccco1	NS3 helicase inh 52 | NS3 hel confirm inactive | DNA FID counter inactive
CC(=O)C1=C(O)C(=O)N(c2ccc(Br)cc2)C1c1ccc(Cl)cc1 (configuration not stated)	NS3 helicase inh 37 | NS3 hel confirm 80 | DNA FID counter inactive
Cc1c(C#N)c(O)[nH]c(=O)c1N=Nc1ccc(Cl)c(C(=O)O)c1	none
C=CCOc1cccc(C2C(C(=O)c3ccco3)=C(O)C(=O)N2Cc2ccco2)c1 (configuration not stated)	NS3 helicase inh 38 | NS3 hel confirm inactive | DNA FID counter inactive
CN(c1ccccc1)S(=O)(=O)c1cccc(C(=O)OCC(=O)NCc2ccccc2)c1	none (no result: core dimer inh, NS3 helicase inh)
Cc1ccc(C)n1N1C(=O)/C(=C\c2ccc(Cl)cc2)SC1=S	NS3 helicase inh 43 | NS3 hel confirm inactive | DNA FID counter inactive
COc1ccc(N2C(=O)C3C(C2=O)C(C(=O)c2ccc(Cl)cc2)N2CCCC32)cc1 (configuration not stated)	NS3 helicase inh 40 | NS3 hel confirm inactive | DNA FID counter inactive
O=C(CCN1C(=O)C2CCCCC2C1=O)Nc1nc(-c2ccc(F)c(F)c2)cs1 (configuration not stated)	none
CN(CC(=O)Nc1cc([N+](=O)[O-])ccc1Cl)Cc1ccc(Br)cc1	none
O=C(Cn1c(=O)c2sccc2n(Cc2cccc([N+](=O)[O-])c2)c1=O)NCCc1ccccc1	NS3 helicase inh 44 | NS3 hel confirm inactive | DNA FID counter inactive
O=C1OC(c2ccc(Br)cc2)=N/C1=C\c1ccco1	NS3 helicase inh 47 | NS3 hel confirm inactive | DNA FID counter inactive
Cc1cccc(NC2=C/C(=N/S(=O)(=O)c3cccs3)c3ccccc3C2=O)c1	none
CCOc1cccc(C2C(C(=O)c3ccc(C)o3)=C(O)C(=O)N2Cc2ccccc2)c1 (configuration not stated)	NS3 helicase inh 62 (no result: core dimer inh) | NS3 hel confirm 79 | DNA FID counter inactive | DNA FID DR inactive
Cc1ccccc1NC(=O)CN1CCN(c2nc(-c3ccccc3)cs2)CC1	none (no result: TAAR1 antag, core dimer inh, NS3 helicase inh, TAAR1 ag)
COc1ccc2nc(NC(=O)c3ccc([N+](=O)[O-])o3)sc2c1	NS3 helicase inh 64 | NS3 hel confirm inactive | DNA FID counter inactive
O=C(O)c1cc2nc(-c3cccs3)cc(C(F)(F)F)n2n1	NS3 helicase inh 39 | NS3 hel confirm inactive | DNA FID counter inactive
O=C(CC1CCCC1)N[C@@H](Cc1cccnc1)C(=O)N1CCC[C@H]1C(=O)NC1CCCC1	none (no result: core dimer inh, NS3 helicase inh)
COC(=O)[C@]12C[C@H](CC(=O)NCC3CCCCC3)C(=O)N(Cc3cccc4ccccc34)C1=C[C@H](C(C)(C)C)O[C@@H]2C	none (no result: TAAR1 antag, core dimer inh, NS3 helicase inh, TAAR1 ag)
CN(c1ccccc1)S(=O)(=O)c1cccc(C(=O)OCC(=O)NCc2ccco2)c1	none
Cc1c2ccccc2nc2c(F)c(NCCO)c(F)c(F)c12	NS3 helicase inh 39 | NS3 hel confirm inactive | DNA FID counter inactive
O=C(O)c1cc(N/N=C/c2ccc(N3CCOCC3)s2)ccc1Cl	rCAG binder 75, NS3 helicase inh 47 | NS3 hel confirm 80 | DNA FID counter inactive
O=C(CSc1nc2ccccc2nc1N1CCOCC1)N1CCN(S(=O)(=O)c2cccc([N+](=O)[O-])c2)CC1	none (no result: TAAR1 antag, core dimer inh, NS3 helicase inh, TAAR1 ag)
Cc1ccc(N(CC(=O)NCc2ccco2)S(=O)(=O)c2ccccc2)cc1	none
Cc1c(C(=O)N/N=C/c2ccccc2Cl)[nH][nH]c1=O	none (no result: TAAR1 antag, core dimer inh, NS3 helicase inh, TAAR1 ag)
CCOc1cc(/C=C2\C(=N)N3N=C(CC)SC3=NC2=O)ccc1OCCOc1ccc(NC(C)=O)cc1	NS3 helicase inh 54 | NS3 hel confirm inactive | DNA FID counter inactive
O=C(N/N=C/c1cc([N+](=O)[O-])ccc1O)C(O)(c1ccccc1)c1ccccc1	NS3 helicase inh 46 | NS3 hel confirm inactive | DNA FID counter inactive
COCCN1C(=O)/C(=C2/C(=O)N(CC(=O)Nc3ccccc3Cl)c3ccccc32)SC1=S	none
COc1ccc(N2Cc3ccc(C(=O)N/N=C\c4ccc(O)cc4O)cc3C2)cc1	core dimer inh 68, NS3 helicase inh 40 (no result: TAAR1 antag, rCAG binder, TAAR1 ag) | NS3 hel confirm inactive | DNA FID counter inactive
Cc1c2ccccc2nc2c(F)c(NC(C)C)c(F)c(F)c12	NS3 helicase inh 44 | NS3 hel confirm inactive | DNA FID counter inactive
Cc1ccc(O)c(NC(=O)c2cccc(S(=O)(=O)N3CCCCC3)c2)c1	none
CCOc1ccc(S(=O)(=O)N(C)c2ccc(OCC(=O)Nc3ccccc3F)cc2)cc1	none (no result: core dimer inh, NS3 helicase inh)
Cc1ccccc1-c1n[nH]c(=S)n1/N=C/C=C/c1ccco1	NS3 helicase inh 38 | NS3 hel confirm inactive | DNA FID counter inactive
Cc1sc2nc(COC(=O)CNC(=O)c3ccc(F)cc3Cl)[nH]c(=O)c2c1C	none (no result: TAAR1 antag, core dimer inh, NS3 helicase inh, TAAR1 ag)
